Screening data from PubChem.
Compounds with a hit are over-represented: about 3% of the library has one in this group of screens.
PvdQ acylase: P. aeruginosa PvdQ acylase inhibition; purified PvdQ acylase, fluorescence plate reader; inhibition, % at 10 µM; hit rate 0.063% among 340,000; in the data active = inhibition above about 30%, passing the limit was not always enough
N-glyco inh: N-linked glycosylation inhibition | D54 ERlucT glycosylation luciferase reporter, 24 h; percent of 100 nM tunicamycin response | reporter increase, % at 12.5 µM | hit rate 0.23% among 360,000;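 active = mean luciferase reporter signal, scaled so untreated is 0 and the glycosylation-blocking control 100, at or above a set limit in every replicate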;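 also: luciferase carries N-glycosylation sites so blocking glycosylation raises the light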
T cruzi repl: blocks replication of Trypanosoma cruzi; hit rate 1.4% among 300,000; inhibition, % (test concentration not listed); AID 1885; T. cruzi beta-gal in NIH3T3, luminescence, 90 h;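 active = mean inhibition across valid replicates above about 55%, limit read from the data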;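 also: signal also drops with host cell toxicity which is not excluded here; higher percent means less beta-gal luminescence so fewer parasites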
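Assay system: NIH/3T3 host cells with β-galactosidase reporter T. cruzi; input: 5,000 host fibroblasts per well; compound: single 50 nL compound addition per well in DMSO; timing: ≥90 h infection period, 3 h prior cell attachment; measured by: GalScreen β-gal luminescence, detergent lysis, 60 min; evaluation: percent inhibition of parasite-derived β-gal signal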
PfHsp90 set2: reduces growth (ATP signal) of yeast expressing P. falciparum Hsp90. S. cerevisiae expressing PfHsp90, BacTiter-Glo ATP, 48 h; yeast lacking PDR1 and PDR3 efflux regulators. inhibition, % at 9.4 µM. hit rate 0.32% among 310,000. AID 504621;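 active = every replicate shows inhibition above about 80%, whatever the replicate mean, limit read from the data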
HSF-1 act: increases HSF-1 driven luciferase reporter signal. activation, % at 9 µM. hit rate 1.7% among 300,000. NIH3T3-HGL HSF-1 luciferase reporter, MG132, 8 h; 100% = twice DMSO control signal. AID 504408;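 active = mean replicate activation of at least 50% with a set share of replicates each reaching 50%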
CaV13 ICDI inh: Primary screen for inhibitors of IQ motif and Ca2+-dependent inactivation inhibitor domain binding in CACNA1D, Förster resonance energy transfer in living cells, … | HEK cells, CFP/YFP FRET ICDI-IQ, plate reader, 10 min; percent FRET-ratio fall versus neutral wells | inhibition, % at 12.3 µM | hit rate 0.098% among 340,000;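 active = mean replicate inhibition of at least 30% and at least 1% of replicates passing that level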
Numbers stand for hits; 0 = inactive; ? = inconclusive; - = no result given.

SMILES | PvdQ acylase | N-glyco inh | T cruzi repl | PfHsp90 set2 | HSF-1 act | CaV13 ICDI inh
CCNC(=O)N1CCN(c2ccc(N3CCN(Cc4ccccc4)[C@H](C)C3)c(C)c2)[C@H](C)C1 | - | - | - | - | - | 0
CN(C(=O)COC(=O)c1ccc([N+](=O)[O-])cc1Cl)C1CCCCC1 | 0 | 0 | 0 | 0 | 0 | 0
O=C(O)CCCCCN1C(=O)C(O)=C(C(=O)/C=C/c2ccccc2)C1c1ccccc1[N+](=O)[O-] (stereo not given) | 0 | 0 | 0 | 0 | 0 | 0
CS(=O)(=O)c1ccc(NC(=O)C2CCCN(C(=O)c3ccc(Cl)cc3)C2)cc1 (stereo not given) | 0 | 0 | - | 0 | - | 0
S=c1[nH]c(-c2ccccc2)cn1/N=C/c1cccc2ccccc12 | 0 | 0 | 0 | 0 | 0 | 0
COc1ccc(CCN2CC(C(=O)NCc3cc(C)on3)CCC2=O)cc1 (stereo not given) | 0 | 0 | 0 | 0 | 74 | 0
CN(C)CCCN(C(=O)/C=C/c1cccs1)c1nc2c(F)cccc2s1 | 0 | 0 | 56 | 0 | 0 | 0
CCc1nnc(NC(=O)c2oc3ccccc3c2COC(C)C)s1 | 0 | 0 | - | - | - | 0
COc1ccc(-c2nnc(SC(C)C(=O)Nc3cccc(Cl)c3)o2)cc1 (stereo not given) | 0 | 0 | 0 | 0 | 109 | 0
CCC(=O)c1cc(F)c(N2CCN(S(=O)(=O)c3ccc(C)cc3)CC2)cc1C | 0 | 0 | 59 | 0 | 0 | 0
O=C(O)CCC(=O)Nc1nnc(C(F)(F)F)s1 | 0 | 0 | - | 0 | - | 0
CCC(Sc1nc(C)cc(=O)[nH]1)C(=O)Nc1nnc(C)s1 (stereo not given) | 0 | 0 | 0 | 0 | 0 | -
CCc1c(Cc2ccccc2)ncn1CCc1ccccc1OC | - | - | - | - | - | 0
CCOC(=O)c1c(NC(=O)CSc2nnc(-c3ccncc3)n2Cc2ccco2)sc(C)c1C | 0 | 0 | 70 | 0 | 0 | 0
NS(=O)(=O)c1ccc(NC(=S)Nc2cc(Cl)c(Cl)cc2Cl)cc1 | 0 | 0 | 0 | 0 | 0 | 0
O=C(Nc1cc([N+](=O)[O-])ccc1Cl)C(Sc1ccccc1)c1ccccc1 (stereo not given) | 0 | 0 | 0 | 0 | 0 | -
C/C=C1\COC(C(=O)NCc2ccccc2)(C(F)(F)F)C=C1C=C(C)C (stereo not given) | 0 | 0 | 0 | 0 | 153 | 0
NS(=O)(=O)c1ccc(N/N=C/c2ccccc2C(=O)O)c([N+](=O)[O-])c1 | 0 | 0 | 0 | - | 61 | 0
O=C(C1=C[C@@H](c2ccc(Br)cc2)C[C@@H](OCCCCO)O1)N1CCN(Cc2ccc3c(c2)OCO3)CC1 | 0 | 0 | 0 | 0 | 0 | 0
CCOC(=O)C1=CCN(S(=O)(=O)c2ccccc2F)C1c1ccc(Br)cc1 (stereo not given) | - | - | - | - | - | 0
COc1ccc(OC)c(/C=N/Nc2nncn2/N=C/c2cc(OC)ccc2OC)c1 | 0 | 0 | 0 | 0 | 81 | 0
CCOc1ccc(NC(=O)NC2CCCc3ccccc32)cc1 (stereo not given) | 0 | 0 | 0 | 0 | 0 | 0
CCOC(=O)COc1ccc(Br)cc1/C=C/c1[nH]c(=O)[nH]c(=O)c1[N+](=O)[O-] | 0 | 0 | 0 | 0 | 85.0 | 0
OCCOCCn1c(C2CCCN2c2nc(-c3ccc(F)cc3)cs2)nc2cc(Cl)c(Cl)cc21 (stereo not given) | 0 | 0 | 0 | 110.1 | 0 | 0
Cc1cc(Br)cc2c(C(=O)Nc3c(C)n(C)n(-c4ccccc4)c3=O)cc(-c3cccs3)nc12 | 0 | 40.8 | 0 | 0 | 0 | 0
SMILES | PvdQ acylase | N-glyco inh | T cruzi repl | PfHsp90 set2 | HSF-1 act | CaV13 ICDI inh
CCOC(=O)C1=C(CNCCc2ccc(Cl)cc2)NC(=O)NC1c1ccc2c(c1)OCO2 (stereo not given) | 0 | 0 | 56.5 | 0 | 0 | 0
Nc1[nH]c(C(=O)c2ccc(Cl)cc2)c(-c2ccc(Br)cc2)c1C(=O)NCCc1c[nH]c2ccccc12 | - | - | - | - | - | 0
CC(C)Nc1nc(Nc2ccc(F)cc2)c2sccc2n1 | - | 0 | - | - | - | 0
COC(=O)[C@]12C[C@H](CC(=O)NCCC(C)C)C(=O)N(Cc3ccccc3)C1=C[C@H](C(C)C)O[C@@H]2C1CC1 | - | - | - | - | - | 0
Cc1ccc(NC(=O)C2CC2C)cc1S(=O)(=O)N1CCOCC1 (stereo not given) | 0 | 0 | 60 | - | 0 | 0
CCN1C(=O)N(C(C)=O)[C@H]2C[C@H](C(=O)N3CCCC3)[C@H](C)[C@H](c3ccccc3)C[C@H]21 | - | - | - | - | - | 0
CC1CCN(CCc2nc3cc(NC(=O)Nc4ccccc4)ccc3n2C)CC1 | 0 | 0 | 0 | - | 177 | 0
O=C(NP(=O)(N1CCCC1)N1CCCC1)C1=C(N2CCOCC2)/C(=C/c2cccc([N+](=O)[O-])c2)CC1 | 0 | 0 | 0 | 0 | 0 | 0
Cn1c(CCN2CCOCC2)nc2cc(NC(=O)COc3ccccc3)ccc21 | 0 | 0 | 0 | 0 | 68 | 0
O=S(=O)(c1ccc(F)cc1)N1CCCc2nc(-c3ccc(Br)cc3)ccc21 | - | - | - | - | - | 0
COc1ccc(-c2nc3ccc([N+](=O)[O-])cc3[nH]2)cc1 | 0 | 0 | 0 | 0 | 53.8 | 0
CCOC(=O)c1ccc2ncc(-c3ccccc3)nc2c1 | 0 | 0 | 0 | 0 | 62 | 0
O=C(CCCn1c(=S)[nH]c2cc3c(cc2c1=O)OCO3)NCc1ccco1 | 0 | 0 | 0 | 0 | 55 | 0
O=C(NNC(=O)c1cccnc1SCc1cccc([N+](=O)[O-])c1)c1ccc(F)cc1 | 0 | 0 | 0 | 0 | 0 | 0
Cc1ccc(-n2sc3ccccc3c2=O)cc1S(=O)(=O)N1CCCCC1 | 0 | 0 | 77.6 | 106.4 | 0 | 0
C[C@@H](C(=O)NCCc1ccc(F)cc1)N1C(=O)N2CCc3c([nH]c4ccccc34)[C@@]2(C)C1=O | 0 | 0 | 0 | 0 | 0 | -
Cn1c(C(=O)OC(C(=O)NC(C)(C)C)c2cccnc2)cc2sccc21 (stereo not given) | 0 | 0 | 64 | 0 | ? | 0
CCc1ccc(C(O)c2ncc(-c3cccc(OC)c3)[nH]2)cc1 (stereo not given) | - | 0 | - | - | - | -
COC(=O)C1=C(C)N(Cc2ccccc2C(F)(F)F)C(=NCc2cccc(C(F)(F)F)c2)NC1CCc1ccccc1 (stereo not given) | - | - | - | - | - | 0
Cc1cccc(N2CCN(C(=O)CN3CCOc4ccccc43)CC2C)c1 (stereo not given) | 0 | 0 | 0 | - | 0 | 0
CC(C)c1ccccc1NC(=O)COc1ccc2c(=O)c(Oc3ccc4ccccc4c3)coc2c1 | - | - | 0 | - | 0 | -
CCN(CC)c1ccc2c(Cl)c(Br)c(=O)oc2c1 | 0 | 0 | 59 | - | 326 | -
O=C(NNC(=O)c1cccnc1SCc1cccc([N+](=O)[O-])c1)c1ccccn1 | 0 | 0 | 65 | 0 | 0 | 0
C/C(=N\Nc1ncnc2sc(C)c(C)c12)c1ccccn1 | 0 | 0 | 0 | 104 | 0 | 0
NNC(=O)c1ccc(OCC2CC(c3ccc(Cl)cc3)=NO2)cc1 (stereo not given) | 0 | 52.3 | 0 | 0 | ? | 0
OCc1c(OCc2cccc(F)c2)ccc2ccccc12 | 0 | 0 | 0 | 0 | 62 | 0
COc1ccc(C(=O)CCN2CCN(c3ccccc3F)CC2)cc1 | 0 | 0 | 63 | 0 | 0 | 0
COc1cccc(-c2nc(N3CCN(c4ccccc4)CC3)c3ccccc3n2)c1O | 0 | 0 | 0 | 0 | 65.8 | -
